In ChEMBL document CHEMBL4613314, “Exploring the Implication of DDX3X in DENV Infection: Discovery of the First-in-Class DDX3X Fluorescent Inhibitor” (ACS Med Chem Lett, 2020):
Activity calls are given as the source filed them. No cut-off for these calls is given here.

How the values were obtained:
dengue virus type 2 [1] = experiment: Antiviral activity against Dengue virus serotype 2 New Guinea C infected at 50 TCID50 in human HuH7 cells assessed as inhibition of viral replication and 72 hrs later re-infected pre-seeded HuH7 cells with viral supernatant collected from previous infected and measured after 72 hrs by immunodetection assay; type: functional, organism-based; conditions: Huh-7, 72 h
Summary of the method: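 Huh-7 cells infected with 50 TCID50 DENV-2 in presence of serial compound dilutions; after 72 h supernatants used to infect preseeded Huh-7 cells for a second infection cycle; replication read after further 72 h by immunoenzymatic assay with monoclonal antibody to conserved viral E antigen region. IC50 from at least two experiments, mean ± SD.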

[2] = Cytotoxicity against human HuH7 cells assessed as reduction in cell viability by measuring ATP level measured after 72 hrs by CellTiter-Glo luminescent assay; type: cell-based, Huh-7
Summary of the method: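 Huh-7 cells; viable cell number determined from cellular ATP content by CellTiter-Glo 2.0 luminescence; CC50 derived.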

in vitro = conditions: human
[3] = molecular target: T1, ATP-dependent RNA helicase DDX3X (Homo sapiens, UniProt O00571); experiment: Inhibition of recombinant full length human His-tagged DDX3X expressed in Escherichia coli using dsRNA as substrate measured after 40 mins in presence of ATP by FRET assay
Target sequence in this assay (O00571 whole entry): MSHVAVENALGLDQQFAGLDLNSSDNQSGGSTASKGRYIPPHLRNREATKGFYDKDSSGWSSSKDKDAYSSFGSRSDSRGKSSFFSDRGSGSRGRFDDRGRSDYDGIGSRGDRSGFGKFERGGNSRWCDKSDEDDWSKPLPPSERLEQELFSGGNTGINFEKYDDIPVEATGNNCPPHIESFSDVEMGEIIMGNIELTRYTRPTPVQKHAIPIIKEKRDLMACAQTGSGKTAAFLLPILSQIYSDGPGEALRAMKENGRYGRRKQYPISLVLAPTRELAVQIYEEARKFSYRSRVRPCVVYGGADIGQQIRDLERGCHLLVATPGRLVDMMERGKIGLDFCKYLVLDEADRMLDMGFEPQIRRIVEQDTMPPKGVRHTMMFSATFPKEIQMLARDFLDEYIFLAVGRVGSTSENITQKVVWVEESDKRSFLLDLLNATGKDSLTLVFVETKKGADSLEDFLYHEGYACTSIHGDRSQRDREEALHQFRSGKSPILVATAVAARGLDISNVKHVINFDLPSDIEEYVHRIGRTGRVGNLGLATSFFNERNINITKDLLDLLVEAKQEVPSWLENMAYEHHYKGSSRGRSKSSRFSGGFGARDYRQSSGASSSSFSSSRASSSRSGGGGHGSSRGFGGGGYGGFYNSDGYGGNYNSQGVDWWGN

[4] = molecular target: T1, ATP-dependent RNA helicase DDX3X; experiment: Induction of DDX3X recruitment in human HuH7 cells infected with 100 TCID50 of Dengue virus serotype 2 New Guinea C assessed as colocalization of DDX3X in perinuclear region at 20 uM measured at 6 to 24 hrs post-infection by Alexa fluor 488 dye based confocal microscopy; type: cell-based; conditions: Huh-7
Summary of the method: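 Huh-7 cells infected with DENV-2 at 100 TCID50, treated with fluorescent inhibitor at 20 μM; fixed at 0, 6, 12 and 24 h p.i., permeabilized, immunostained for DDX3 or NS5 (Alexa Fluor 568 secondary) and examined by confocal microscopy for colocalization with the probe.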
Target sequence in this assay (O00571 2-662 limits assumed): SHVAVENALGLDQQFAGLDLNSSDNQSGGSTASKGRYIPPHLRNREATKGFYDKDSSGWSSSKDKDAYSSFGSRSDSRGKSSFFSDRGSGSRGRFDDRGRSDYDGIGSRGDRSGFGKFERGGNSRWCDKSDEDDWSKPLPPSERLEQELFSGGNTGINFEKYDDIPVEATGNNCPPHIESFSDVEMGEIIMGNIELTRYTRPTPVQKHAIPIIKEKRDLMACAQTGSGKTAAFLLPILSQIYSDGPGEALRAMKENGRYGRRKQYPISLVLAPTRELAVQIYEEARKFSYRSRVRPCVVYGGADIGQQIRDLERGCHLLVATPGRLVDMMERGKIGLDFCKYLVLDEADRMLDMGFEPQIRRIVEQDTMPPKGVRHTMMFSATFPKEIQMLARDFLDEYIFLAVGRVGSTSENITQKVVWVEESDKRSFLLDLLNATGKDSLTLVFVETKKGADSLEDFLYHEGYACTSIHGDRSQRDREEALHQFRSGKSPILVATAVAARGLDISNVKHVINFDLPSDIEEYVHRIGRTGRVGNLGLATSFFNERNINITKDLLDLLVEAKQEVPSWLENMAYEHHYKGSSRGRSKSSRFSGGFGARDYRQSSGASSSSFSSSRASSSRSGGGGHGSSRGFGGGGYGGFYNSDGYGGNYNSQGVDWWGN

dengue virus type 2 [5] = experiment: Antiviral activity against Dengue virus serotype 2 New Guinea C infected at 100 TCID50 in human HuH7 cells assessed as cytoplasmic localization of NS5 followed by movement to nucleus at 20 uM measured at 6 hrs post-infection by […]; type: functional, organism-based; conditions: Huh-7
[6] = molecular target: T1, ATP-dependent RNA helicase DDX3X; experiment: Induction of DDX3X recruitment in human HuH7 cells infected with 100 TCID50 of Dengue virus serotype 2 New Guinea C assessed as increase in DDX3X expression in perinuclear region at 20 uM measured at 48 to 72 hrs post-infection by Alexa fluor 488 dye based confocal microscopy; type: cell-based; conditions: Huh-7
Summary of the method: (§1)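 DENV-2-infected Huh-7 cells (100 TCID50) treated with fluorescent inhibitor at 20 μM; immunostained for DDX3X or NS5 and examined by confocal microscopy over time up to 72 h p.i.; viable cell number and NS5-positive cell number scored.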
Target sequence in this assay (O00571 2-662 limits assumed): as above

dengue virus type 2 [7] = experiment: Antiviral activity against Dengue virus serotype 2 New Guinea C infected at 100 TCID50 in human HuH7 cells assessed as increase in viable cells at 20 uM measured at 48 to 72 hrs post-infection by Alexa fluor 488 dye based confocal microscopy; type: functional, organism-based; conditions: Huh-7; summary of the method: as §1
dengue virus type 2 [8] = experiment: Antiviral activity against Dengue virus serotype 2 New Guinea C infected at 100 TCID50 in human HuH7 cells assessed as reduction of NS5 positive cells at 20 uM measured at 48 to 72 hrs post-infection by Alexa fluor 488 dye based confocal microscopy; type: functional, organism-based; conditions: Huh-7; summary of the method: as §1
dengue virus type 2 [9] = experiment: Antiviral activity against Dengue virus serotype 2 New Guinea C infected at 100 TCID50 in human HuH7 cells assessed as reduction in number of NS3 positive cells at 0.1 to 20 uM measured up to 24 hrs by Alexa fluor 488 dye based confocal microscopy; type: functional, organism-based; conditions: Huh-7
dengue virus type 2 [10] = experiment: Antiviral activity against Dengue virus serotype 2 New Guinea C infected at 100 TCID50 in human HuH7 cells assessed as reduction in number of NS5 positive cells at 0.1 to 20 uM measured up to 24 hrs by Alexa fluor 488 dye based confocal microscopy; type: functional, organism-based; conditions: Huh-7
dengue virus type 2 [11] = experiment: Antiviral activity against Dengue virus serotype 2 New Guinea C infected at 100 TCID50 in human HuH7 cells assessed as cytopathic effect by measuring increase in viable cells at 0.1 to 20 uM measured up to 24 hrs by Alexa fluor 488 based confocal microscopy; type: functional, organism-based; conditions: Huh-7
dengue virus type 2 [12] = experiment: Antiviral activity against Dengue virus serotype 2 New Guinea C infected at 100 TCID50 in human HuH7 cells assessed as reduction in number of dsRNA positive cells at 0.1 to 20 uM measured up to 24 hrs by Alexa fluor 488 dye based confocal microscopy; type: functional, organism-based; conditions: Huh-7

Row | SMILES | IC50 (dengue virus type 2 [1]) [µM] | CC50 at 72 h [2] [µM] | selectivity ratio at 72 h (in vitro; HuH7 cells) | IC50 [3] [µM] | other results
1 | CC(C)OC(=O)[C@H](C)N[P@](=O)(OC[C@H]1O[C@@H](n2ccc(=O)[nH]c2=O)[C@](C)(F)[C@@H]1O)Oc1ccccc1 [SOFOSBUVIR] | 3.8 | 200 | 52.6 | – | –
2 | CCOCc1cn(-c2cccc(S(=O)(=O)Nc3cccc(C(=O)O)c3)c2)nn1 | > 7 | 7 | – | – | –
3 | CCOCc1cn(-c2ccc(NC(=O)Nc3cccc(F)c3)cc2)nn1 | > 145 | 145 | – | 21.2 | –
4 | CCCCc1cn(-c2ccc(NC(=O)Nc3cccc(F)c3)cc2)nn1 | 10.5 | 200 | 19 | 0.6 | –
5 | CCCCc1cn(-c2ccc(NC(=O)Nc3ccccc3NS(C)(=O)=O)cc2)nn1 | 2.5 | 35 | 14 | 0.06 | –
6 | NC(=O)c1ncn([C@@H]2O[C@H](CO)[C@@H](O)[C@H]2O)n1 [RIBAVIRIN] | 4 | 100 | – | – | selectivity ratio at 72 h (in vitro): 25
7 | CC(=O)CCc1cn(-c2ccc(NC(=O)Nc3cccc(F)c3)cc2)nn1 | 0.3 | 20 | 64.7 | 2.4 | –
8 | O=C1OC2(c3ccc(O)cc3Oc3cc(O)ccc32)c2cc(NC(=S)NCCOCc3cn(-c4cccc(S(=O)(=O)Nc5ccccc5C(F)(F)F)c4)nn3)ccc21 | 28.2 | 140 | – | – | Activity [4]: Active; Activity (dengue virus type 2 [5]): Active; Activity [6]: Active; Activity (dengue virus type 2 [7]): Active; Activity (dengue virus type 2 [8]): Active
9 | CCCCc1cn(-c2cccc(S(=O)(=O)Nc3ccccc3C(F)(F)F)c2)nn1 | 6.1 | 18 | 3 | – | –
10 | CCOCc1cn(-c2cccc(S(=O)(=O)Nc3ccccc3NS(C)(=O)=O)c2)nn1 | 8.3 | 87 | 10.5 | 0.08 | –
11 | CCCCc1cn(-c2ccc(NC(=O)Nc3ccccc3C)cc2)nn1 | 2.55 | – | – | – | –
12 | CCCCc1cn(-c2cccc(S(=O)(=O)Nc3cccc4cnccc34)c2)nn1 | 2.3 | 30 | – | 0.12 | –
13 | O=C(Nc1ccc(-n2cc(CF)nn2)cc1)Nc1ccccc1C(F)(F)F | – | – | – | 2.2 | –
14 | CC(C)CCc1cn(-c2ccc(NC(=O)Nc3cccc(F)c3)cc2)nn1 | 2.5 | 200 | 80 | – | –
15 | CCCCc1cn(-c2cccc(S(=O)(=O)Nc3ccccc3O)c2)nn1 | 1.6 | 150 | – | 0.4 | –
16 | CCOCc1cn(-c2cccc(S(=O)(=O)Nc3ccccc3C(F)(F)F)c2)nn1 | 2.6 | 150 | – | – | Activity (dengue virus type 2 [9]): Active; Activity (dengue virus type 2 [10]): Active; Activity (dengue virus type 2 [11]): Active; Activity (dengue virus type 2 [12]): Active
17 | CCCC(C)C(F)c1cn(-c2ccc(NC(=O)Nc3ccccc3C(F)(F)F)cc2)nn1 (stereo not given) | – | – | – | 1.05 | –
18 | COc1cc(NC(=O)Nc2ccccc2C(F)(F)F)ccc1-n1cc(CCC(C)C)nn1 | – | – | – | 0.3 | –
19 | CCOCc1cn(-c2cccc(S(=O)(=O)Nc3cccc(C(=O)OCC)c3)c2)nn1 | 4.3 | 100 | 23.2 | 0.005 | –
20 | Cc1ccccc1NC(=O)Nc1ccc(-n2cc(CCC(C)C)nn2)cc1 | 1.4 | 170 | 121 | 0.17 | –
21 | CCCCc1cn(-c2cccc(S(=O)(=O)Nc3ccccc3OC)c2)nn1 | 6.3 | 79 | – | 0.18 | –
22 | CC(C)CCc1cn(-c2ccc(NC(=O)Nc3ccccc3F)cc2)nn1 | 0.9 | 200 | 222 | – | –
23 | CCOCc1cn(-c2cccc(S(=O)(=O)Nc3ccccc3N3CCOCC3)c2)nn1 | 5.3 | 100 | 18.9 | 0.06 | –
24 | CC(C)CCc1cn(-c2ccc(NC(=O)Nc3ccc(F)cc3)cc2)nn1 | – | – | – | 1.9 | –
25 | CCCCCCc1cn(-c2ccc(NC(=O)Nc3ccccc3C(F)(F)F)cc2)nn1 | 2.7 | 170 | 62.9 | 0.3 | –
26 | COc1cc(-n2cc(CCC(C)C)nn2)ccc1NC(=O)Nc1ccccc1C(F)(F)F | – | – | – | 1.05 | –
